Source: ChEMBL document CHEMBL1122499, “Structural requirements of olefinic 5-substituted deoxyuridines for antiherpes activity” (1983)
≈ marks a conversion by molar mass, not a printed value.

System: Human alphaherpesvirus 1
Test: Antiviral activity against herpes simplex virus type 1 (HSV-1) determined in baby hamster kidney cells
Format: functional
Details: not given
Procedure, shortened: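 Microplaque reduction with HSV-1 strain S3. Serial 0.5 log virus dilutions were inoculated onto baby hamster kidney cell monolayers in microtiter plates for infectivity end-point titration. Compound was present in the overlay (Dulbecco-modified Eagle MEM, 10% donor calf serum, 0.5% carboxymethylcellulose). MIC was the lowest concentration that cut the virus infectivity end point by at least 1 log versus the untreated control.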

Structure (SMILES)	MIC [µg/mL]
O=c1[nH]c(=O)n([C@H]2C[C@H](O)[C@@H](CO)O2)cc1/C=C/Br (stereo in doubt; 2) [BRIVUDINE]	0.005 (≈ 0.015 µM)
O=c1[nH]c(=O)n([C@H]2C[C@H](O)[C@@H](CO)O2)cc1/C=C/Br (stereo in doubt; 4) [BRIVUDINE]	0.1 (≈ 0.3 µM)

Same assay, conditions: Human alphaherpesvirus 1; read-out: MIC

Structure (SMILES)	MIC [µg/mL]
C/C=C/Cc1cn([C@H]2C[C@H](O)[C@@H](CO)O2)c(=O)[nH]c1=O.C/C=C\Cc1cn([C@H]2C[C@H](O)[C@@H](CO)O2)c(=O)[nH]c1=O	10
C/C(Br)=C/c1cn([C@H]2C[C@H](O)[C@@H](CO)O2)c(=O)[nH]c1=O.C/C(Br)=C\c1cn([C@H]2C[C@H](O)[C@@H](CO)O2)c(=O)[nH]c1=O	1
N#C/C=C/c1cn([C@H]2C[C@H](O)[C@@H](CO)O2)c(=O)[nH]c1=O	> 25
CCC#Cc1cn([C@H]2C[C@H](O)[C@@H](CO)O2)c(=O)[nH]c1=O	10 (≈ 35.7 µM)
CC#Cc1cn([C@H]2C[C@H](O)[C@@H](CO)O2)c(=O)[nH]c1=O	1 (≈ 3.76 µM)
C/C=C/c1cn([C@H]2C[C@H](O)[C@@H](CO)O2)c(=O)[nH]c1=O	0.5 (≈ 1.86 µM)
CCCCc1cn([C@H]2C[C@H](O)[C@@H](CO)O2)c(=O)[nH]c1=O	10 (≈ 35.2 µM)
COC(=O)/C(C)=C/c1cn([C@H]2C[C@H](O)[C@@H](CO)O2)c(=O)[nH]c1=O	> 100
COC(=O)/C=C(\C)c1cn([C@H]2C[C@H](O)[C@@H](CO)O2)c(=O)[nH]c1=O	> 100
CC(C)(C)/C=C/c1cn([C@H]2C[C@H](O)[C@@H](CO)O2)c(=O)[nH]c1=O	> 10
CCC/C=C/c1cn([C@H]2C[C@H](O)[C@@H](CO)O2)c(=O)[nH]c1=O	> 100
C/C=C(/C)c1cn([C@H]2C[C@H](O)[C@@H](CO)O2)c(=O)[nH]c1=O	> 100
CC(C)=Cc1cn([C@H]2C[C@H](O)[C@@H](CO)O2)c(=O)[nH]c1=O	> 50
C/C=C/c1cn([C@H]2C[C@H](O)[C@@H](CO)O2)c(=O)nc1N	50 (≈ 187 µM)
CC/C=C/c1cn([C@H]2C[C@H](O)[C@@H](CO)O2)c(=O)[nH]c1=O	0.5 (≈ 1.77 µM)
C/C(=C\Cl)c1cn([C@H]2C[C@H](O)[C@@H](CO)O2)c(=O)[nH]c1=O	> 100
CS/C=C/c1cn([C@H]2C[C@H](O)[C@@H](CO)O2)c(=O)[nH]c1=O	0.5 (≈ 1.66 µM)
C/C=C\c1cn([C@H]2C[C@H](O)[C@@H](CO)O2)c(=O)[nH]c1=O	100 (≈ 373 µM)
C/C(=C\Br)c1cn([C@H]2C[C@H](O)[C@@H](CO)O2)c(=O)[nH]c1=O	0.1 (≈ 0.288 µM)
CCCC/C=C/c1cn([C@H]2C[C@H](O)[C@@H](CO)O2)c(=O)[nH]c1=O	> 100
C/C=C/c1cn([C@H]2C[C@H](O)[C@@H](CO)O2)c(=O)[nH]c1=S	100 (≈ 352 µM)
C/C=C(\C)c1cn([C@H]2C[C@H](O)[C@@H](CO)O2)c(=O)[nH]c1=O	50 (≈ 177 µM)
C/C=C\c1cn([C@H]2C[C@H](O)[C@@H](CO)O2)c(=O)nc1N	> 100
COC(=O)/C=C/C=C/c1cn([C@H]2C[C@H](O)[C@@H](CO)O2)c(=O)[nH]c1=O	> 100
C=C(Cl)Cc1cn([C@H]2C[C@H](O)[C@@H](CO)O2)c(=O)[nH]c1=O	50 (≈ 165 µM)
C=CCc1cn([C@H]2C[C@H](O)[C@@H](CO)O2)c(=O)[nH]c1=O	100 (≈ 373 µM)
O=c1[nH]c(=O)n([C@H]2C[C@H](O)[C@@H](CO)O2)cc1C=C(Br)Br	0.1 (≈ 0.243 µM)
COC(=O)/C=C/c1cn([C@H]2C[C@H](O)[C@@H](CO)O2)c(=O)[nH]c1=O	10 (≈ 32 µM)
